# Experimental data from publication PMC8148065 (Acta Pharmaceutica Sinica. B, 2020).
# Entries after “also recorded” stand apart in the source; their conditions may differ.
# Assays:
# [1] = molecular target: T1, recombinant HMGCR protein (Homo sapiens, UniProt P04035); assay: HMG-CoA reductase activity assay; format: biochemical
# T1 sequence (P04035 426-888 limits assumed): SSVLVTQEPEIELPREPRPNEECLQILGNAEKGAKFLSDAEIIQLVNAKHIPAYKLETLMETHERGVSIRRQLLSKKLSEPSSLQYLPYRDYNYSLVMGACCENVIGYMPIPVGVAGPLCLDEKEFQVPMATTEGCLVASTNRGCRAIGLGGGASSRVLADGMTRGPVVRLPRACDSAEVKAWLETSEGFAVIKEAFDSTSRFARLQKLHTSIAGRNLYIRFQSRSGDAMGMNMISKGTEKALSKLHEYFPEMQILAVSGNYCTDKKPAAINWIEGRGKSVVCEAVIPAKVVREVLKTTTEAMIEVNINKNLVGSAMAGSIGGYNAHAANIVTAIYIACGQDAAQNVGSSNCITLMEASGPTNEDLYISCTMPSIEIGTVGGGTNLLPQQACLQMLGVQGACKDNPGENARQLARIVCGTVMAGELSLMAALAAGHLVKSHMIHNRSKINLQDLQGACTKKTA
# [2] = In vitro metabolic stability in mouse liver microsomes; format: in vitro ADME; conditions: for half-life at 1 μmol/L: pH 7.4
# Outline: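 Mouse liver microsomes (0.5 mg/mL) were incubated with the test compound (1 μmol/L) and an NADPH regeneration system in phosphate buffer (1.0 mmol/L EDTA), pH 7.4. The reaction was started with NADPH and quenched at 5, 15, 30 and 45 min with acetonitrile plus internal standard. Samples were centrifuged, diluted in water and quantified by LC–MS/MS. t1/2 and CLint are means of duplicates.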
# HMGCR [3] = molecular target: T2, HMGCR (Homo sapiens, UniProt P04035); assay: Western blot of HMGCR level in HepG2 cells; format: cell-based
# T2 sequence (P04035 1-888): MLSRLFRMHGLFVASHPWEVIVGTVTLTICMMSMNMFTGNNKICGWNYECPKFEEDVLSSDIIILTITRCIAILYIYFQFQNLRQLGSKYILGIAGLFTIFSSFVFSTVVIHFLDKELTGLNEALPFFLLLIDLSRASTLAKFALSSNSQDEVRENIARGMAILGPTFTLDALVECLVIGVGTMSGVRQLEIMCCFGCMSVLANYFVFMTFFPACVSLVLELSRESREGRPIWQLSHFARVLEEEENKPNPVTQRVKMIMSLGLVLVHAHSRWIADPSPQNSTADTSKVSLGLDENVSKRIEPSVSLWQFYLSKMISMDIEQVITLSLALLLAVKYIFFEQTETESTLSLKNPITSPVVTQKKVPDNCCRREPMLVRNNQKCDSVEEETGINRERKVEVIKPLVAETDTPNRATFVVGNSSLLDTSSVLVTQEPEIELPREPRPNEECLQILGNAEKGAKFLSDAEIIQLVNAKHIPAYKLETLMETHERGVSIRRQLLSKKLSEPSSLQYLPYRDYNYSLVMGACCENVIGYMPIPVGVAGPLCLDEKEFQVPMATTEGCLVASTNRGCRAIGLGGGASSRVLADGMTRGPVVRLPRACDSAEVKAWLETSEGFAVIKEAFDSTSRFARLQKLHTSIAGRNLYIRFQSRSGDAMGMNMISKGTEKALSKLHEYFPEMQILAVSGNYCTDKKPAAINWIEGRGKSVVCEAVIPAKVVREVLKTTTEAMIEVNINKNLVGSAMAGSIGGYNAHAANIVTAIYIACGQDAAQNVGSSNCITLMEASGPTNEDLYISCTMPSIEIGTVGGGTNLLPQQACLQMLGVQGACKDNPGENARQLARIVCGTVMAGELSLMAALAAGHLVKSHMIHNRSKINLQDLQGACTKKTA
# [4] = system: MFD-induced hypercholesterolemia; assay: MFD-induced mouse model of hypercholesterolemia; format: in vivo, C57BL/6 mice; conditions: MFD mice
# Outline: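 Male C57BL/6 mice (20–24 g) were fed medium-fat diet (12% fat, 0.5% sodium cholate, 1.25% cholesterol) with 3 weeks' induction. Survival, body weight and food intake were logged weekly. Sixteen hours post-dose, retro-orbital serum TC, LDL-C and TG were measured on an automated analyser (one-way ANOVA, mean ± SD).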
# HMGCR [5] = molecular target: T3, HMGCR (Mus musculus, UniProt Q01237); assay: Hepatic HMGCR level by Western blot in MFD-fed mice; format: in vivo, C57BL/6 mice; conditions: 20 mg/kg p.o. once daily 5 weeks, 16 h after final gavage
# T3 sequence (Q01237 1-887): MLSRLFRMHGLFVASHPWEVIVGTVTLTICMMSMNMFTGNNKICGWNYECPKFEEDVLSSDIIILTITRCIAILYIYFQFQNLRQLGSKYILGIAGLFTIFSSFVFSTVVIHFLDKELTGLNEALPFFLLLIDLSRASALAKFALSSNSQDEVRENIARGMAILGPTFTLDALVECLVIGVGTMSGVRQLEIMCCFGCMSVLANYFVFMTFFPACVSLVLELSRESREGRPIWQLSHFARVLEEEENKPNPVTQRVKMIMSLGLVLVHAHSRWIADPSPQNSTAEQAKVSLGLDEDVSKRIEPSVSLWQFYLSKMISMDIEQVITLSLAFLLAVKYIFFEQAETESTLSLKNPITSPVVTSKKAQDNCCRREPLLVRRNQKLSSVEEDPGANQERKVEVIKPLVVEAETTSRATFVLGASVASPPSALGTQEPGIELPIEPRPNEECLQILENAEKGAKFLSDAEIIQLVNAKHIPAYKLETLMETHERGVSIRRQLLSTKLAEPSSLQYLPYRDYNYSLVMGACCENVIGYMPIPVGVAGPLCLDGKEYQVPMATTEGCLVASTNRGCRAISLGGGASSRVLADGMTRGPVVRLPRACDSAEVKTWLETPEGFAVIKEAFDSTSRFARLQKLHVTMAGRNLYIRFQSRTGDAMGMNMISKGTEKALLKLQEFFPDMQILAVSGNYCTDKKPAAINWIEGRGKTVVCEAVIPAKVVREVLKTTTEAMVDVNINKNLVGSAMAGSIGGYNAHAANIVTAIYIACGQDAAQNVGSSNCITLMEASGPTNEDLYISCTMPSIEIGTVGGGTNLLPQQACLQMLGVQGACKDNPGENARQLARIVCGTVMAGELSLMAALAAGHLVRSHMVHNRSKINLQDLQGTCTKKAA
# [6] = Chemical stability in saline; format: physicochemical; conditions: pH 7.4, 37 °C, 24 h
# [7] = previously reported in mice ref 53; cited from earlier work
compound,measurement,setting,value
"C[C@H]1C=C2C=C[C@H](C)[C@H](CC[C@@H]3C[C@@H](O)CC(=O)O3)[C@H]2[C@@H](OC(=O)NCCCOCCOCCOCCCNc2cccc3c2C(=O)N(C2CCC(=O)NC2=O)C3=O)C1 (stereo partly drawn) [Compound 16a, (1S,3R,7S,8S,8aR)-8-(2-((2R,4R)-4-Hydroxy-6-oxotetrahydro-2H-pyran-2-yl)ethyl)-3,7-dimethyl-1,2,3,7,8,8a-hexahydronaphthalen-1-yl (3-(2-(2-(3-((2-(2,6-dioxopiperidin-3-yl)-1,3-dioxoisoindolin-4-yl)amino)propoxy)ethoxy)ethoxy)propyl)carbamate]",IC50,[1],1250 nM
"Cc1ncsc1-c1ccc(CNC(=O)[C@@H]2C[C@@H](O)CN2C(=O)[C@@H](NC(=O)CCCCCCCNC(=O)O[C@H]2C[C@@H](C)C=C3C=C[C@H](C)[C@H](CC[C@@H]4C[C@@H](O)CC(=O)O4)[C@H]32)C(C)(C)C)cc1 [Compound 21a, (1S,3R,7S,8S,8aR)-8-(2-((2R,4R)-4-Hydroxy-6-oxotetrahydro-2H-pyran-2-yl)ethyl)-3,7-dimethyl-1,2,3,7,8,8a-hexahydronaphthalen-1-yl (8-(((S)-1-((2S,4R)-4-hydroxy-2-((4-(4-methylthiazol-5-yl)benzyl)carbamoyl)pyrrolidin-1-yl)-3,3-dimethyl-1-oxobutan-2-yl)amino)-8-oxooctyl)carbamate]",IC50,[1],1560 nM
"Cc1ncsc1-c1ccc(CNC(=O)[C@@H]2C[C@@H](O)CN2C(=O)[C@@H](NC(=O)CCCCCCCCCCNC(=O)O[C@H]2C[C@@H](C)C=C3C=C[C@H](C)[C@H](CC[C@@H]4C[C@@H](O)CC(=O)O4)[C@H]32)C(C)(C)C)cc1 [Compound 21b, (1S,3R,7S,8S,8aR)-8-(2-((2R,4R)-4-Hydroxy-6-oxotetrahydro-2H-pyran-2-yl)ethyl)-3,7-dimethyl-1,2,3,7,8,8a-hexahydronaphthalen-1-yl (11-(((S)-1-((2S,4R)-4-hydroxy-2-((4-(4-methylthiazol-5-yl)benzyl)carbamoyl)pyrrolidin-1-yl)-3,3-dimethyl-1-oxobutan-2-yl)amino)-11-oxoundecyl)carbamate]",half-life at 1 μmol/L,"[2]; mouse, liver microsomes",4.18 min
same,CLint scaled at 1 μmol/L,"[2]; mouse, liver microsomes, pH 7.4, CLint (mL/min/kg), mouse liver microsomes, mean of duplicate",416 mL/min/kg
same,Dmax at 1 µM,"HMGCR [3]; HepG2, read-out: maximum degradation (Dmax)",56%
same,"Serum total cholesterol (TC), LDL-C and triglyceride (TG)","[4]; 20 mg/kg p.o. once daily, 5 weeks",moderate decrease
same,Serum TC and cholesteryl esters,"[4]; 60 mg/kg p.o. once daily, 5 weeks",significantly reduced to lower levels
same,Hepatic TC and TG,"[4]; 20 or 60 mg/kg p.o. once daily, 5 weeks",reduced hepatic TC and TG in a dose-dependent manner
same,Tolerability (body weight and food intake),[4]; oral once a day for 5 weeks,well tolerated; also recorded: no apparent change of body weight and food intake
same,"Steatosis and lipid deposition in liver sections (H&E, oil red O)","[4]; p.o. once daily, 5 weeks",ameliorated MFD-induced steatosis and lipid deposition
same,IC50,[1],1320 nM
same,Hepatic HMGCR level,HMGCR [5],robust HMGCR degradation
"C[C@H]1C=C2C=C[C@H](C)[C@H](CC[C@@H]3C[C@@H](O)CC(=O)O3)[C@H]2[C@@H](OC(=O)NCCCNc2cccc3c2C(=O)N(C2CCC(=O)NC2=O)C3=O)C1 (stereo partly drawn) [Compound 16c, (1S,3R,7S,8S,8aR)-8-(2-((2R,4R)-4-Hydroxy-6-oxotetrahydro-2H-pyran-2-yl)ethyl)-3,7-dimethyl-1,2,3,7,8,8a-hexahydronaphthalen-1-yl (3-((2-(2,6-dioxopiperidin-3-yl)-1,3-dioxoisoindolin-4-yl)amino)propyl)carbamate]",IC50,[1],2490 nM
"C[C@H]1C=C2C=C[C@H](C)[C@H](CC[C@@H]3C[C@@H](O)CC(=O)O3)[C@H]2[C@@H](OC(=O)NCCOCCOCCNc2cccc3c2C(=O)N(C2CCC(=O)NC2=O)C3=O)C1 (stereo partly drawn) [Compound 16b, (1S,3R,7S,8S,8aR)-8-(2-((2R,4R)-4-Hydroxy-6-oxotetrahydro-2H-pyran-2-yl)ethyl)-3,7-dimethyl-1,2,3,7,8,8a-hexahydronaphthalen-1-yl (2-(2-(2-((2-(2,6-dioxopiperidin-3-yl)-1,3-dioxoisoindolin-4-yl)amino)ethoxy)ethoxy)ethyl)carbamate]",Chemical stability (decomposition),[6],over half decomposition
same,IC50,[1],1880 nM
CC[C@H](C)C(=O)O[C@H]1C[C@@H](C)C=C2C=C[C@H](C)[C@H](CC[C@@H](O)C[C@@H](O)CC(=O)O)[C@H]21 [lovastatin acid],Tmax,[7],90 min
"CC[C@H](C)C(=O)O[C@H]1C[C@@H](C)C=C2C=C[C@H](C)[C@H](CC[C@@H]3C[C@@H](O)CC(=O)O3)[C@H]21 [Lovastatin, lovastatin, reference compound]",CLint,"[2]; mouse liver microsomes, mean of duplicate",7516 mL/min/kg
same,half-life at 1 μmol/L,"[2]; mouse, liver microsomes",0.73 min
same,Effect on HMGCR expression,"HMGCR [3]; HepG2 cells, range of concentrations (0.1, 1, 3, 10 μmol/L), 16 h",remarkably upregulated HMGCR in a dose-dependent manner
same,Tmax,[7],120 min
same,Hepatic HMGCR level,HMGCR [5],retained high HMGCR level
